Experimental data reported in ChEMBL document CHEMBL1165965, “Synthesis and structure-activity relationships of 1,2,3,4-tetrahydropyrido[2,3-b]pyrazines as potent and selective inhibitors of the anaplastic lymphoma kinase” (Bioorg Med Chem, 2010).

Assays:
[1] = biological target: Serine/threonine-protein kinase Nek6 (Homo sapiens) (UniProt Q9HC98); experiment: Inhibition of NEK6 at 1 uM
[2] = biological target: Cyclin-dependent kinase 17 (Homo sapiens) (UniProt Q00537); experiment: Inhibition of PCTK2 at 1 uM
[3] = biological target: T1, Ephrin type-A receptor 6 (Homo sapiens) (UniProt Q9UF33); experiment: Inhibition of EPHA6 at 1 uM
T1 sequence (whole entry): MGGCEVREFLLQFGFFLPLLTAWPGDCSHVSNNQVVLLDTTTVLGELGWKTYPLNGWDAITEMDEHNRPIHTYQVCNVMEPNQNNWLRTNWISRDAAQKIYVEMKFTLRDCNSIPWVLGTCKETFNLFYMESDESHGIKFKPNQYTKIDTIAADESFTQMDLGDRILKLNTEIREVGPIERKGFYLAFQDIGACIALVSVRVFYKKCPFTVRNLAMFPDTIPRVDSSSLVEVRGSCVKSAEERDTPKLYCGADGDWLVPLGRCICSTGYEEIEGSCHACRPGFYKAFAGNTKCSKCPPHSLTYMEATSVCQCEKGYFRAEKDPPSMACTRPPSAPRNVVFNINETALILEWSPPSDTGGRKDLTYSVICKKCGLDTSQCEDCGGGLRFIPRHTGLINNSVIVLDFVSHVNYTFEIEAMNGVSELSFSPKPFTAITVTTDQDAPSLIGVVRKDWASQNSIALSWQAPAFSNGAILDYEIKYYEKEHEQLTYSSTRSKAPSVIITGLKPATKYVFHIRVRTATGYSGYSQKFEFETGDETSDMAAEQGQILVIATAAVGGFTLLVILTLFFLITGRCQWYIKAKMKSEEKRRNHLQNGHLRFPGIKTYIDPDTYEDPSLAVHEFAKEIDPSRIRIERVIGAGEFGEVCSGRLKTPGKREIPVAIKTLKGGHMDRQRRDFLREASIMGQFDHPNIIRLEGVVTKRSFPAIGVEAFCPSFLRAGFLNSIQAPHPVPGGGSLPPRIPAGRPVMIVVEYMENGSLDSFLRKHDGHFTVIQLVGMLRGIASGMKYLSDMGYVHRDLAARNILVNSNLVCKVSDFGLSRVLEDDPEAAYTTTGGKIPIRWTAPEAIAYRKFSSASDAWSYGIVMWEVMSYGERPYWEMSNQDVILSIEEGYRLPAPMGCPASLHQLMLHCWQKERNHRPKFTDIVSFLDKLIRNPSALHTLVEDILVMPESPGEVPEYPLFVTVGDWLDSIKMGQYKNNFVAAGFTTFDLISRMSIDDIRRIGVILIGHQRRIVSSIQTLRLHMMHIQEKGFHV
Summary of the method: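 Single-concentration screen using Ambit Bioscience KINOMEscan technology across a panel of 250–400 kinases. Per-kinase inhibition from this screen was summarized as S(90), the fraction of kinases inhibited by more than 90%.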

[4] = biological target: Serine/threonine-protein kinase PLK1 (Homo sapiens) (UniProt P53350); experiment: Inhibition of PLK1 at 1 uM
Serine/threonine-protein kinase PLK1 (Homo sapiens), sequence (P53350 whole entry): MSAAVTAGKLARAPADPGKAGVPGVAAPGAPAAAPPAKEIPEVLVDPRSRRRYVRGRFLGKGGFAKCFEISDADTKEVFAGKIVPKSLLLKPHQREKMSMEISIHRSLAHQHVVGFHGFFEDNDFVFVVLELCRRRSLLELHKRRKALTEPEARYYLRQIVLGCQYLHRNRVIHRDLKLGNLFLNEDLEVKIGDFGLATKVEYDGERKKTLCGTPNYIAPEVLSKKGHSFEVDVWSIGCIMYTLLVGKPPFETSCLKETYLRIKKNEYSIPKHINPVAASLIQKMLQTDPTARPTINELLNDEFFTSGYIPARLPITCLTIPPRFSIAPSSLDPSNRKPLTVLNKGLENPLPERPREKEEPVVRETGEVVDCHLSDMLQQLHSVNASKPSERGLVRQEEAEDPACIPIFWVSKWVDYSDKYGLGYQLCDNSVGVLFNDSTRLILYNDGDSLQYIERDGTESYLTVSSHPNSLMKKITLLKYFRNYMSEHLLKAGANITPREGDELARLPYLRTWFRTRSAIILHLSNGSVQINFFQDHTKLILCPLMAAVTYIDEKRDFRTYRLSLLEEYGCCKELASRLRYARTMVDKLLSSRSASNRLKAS

[5] = biological target: T2, cAMP-dependent protein kinase catalytic subunit PRKX (Homo sapiens) (UniProt P51817); experiment: Inhibition of PRKX at 1 uM
T2 sequence (whole entry): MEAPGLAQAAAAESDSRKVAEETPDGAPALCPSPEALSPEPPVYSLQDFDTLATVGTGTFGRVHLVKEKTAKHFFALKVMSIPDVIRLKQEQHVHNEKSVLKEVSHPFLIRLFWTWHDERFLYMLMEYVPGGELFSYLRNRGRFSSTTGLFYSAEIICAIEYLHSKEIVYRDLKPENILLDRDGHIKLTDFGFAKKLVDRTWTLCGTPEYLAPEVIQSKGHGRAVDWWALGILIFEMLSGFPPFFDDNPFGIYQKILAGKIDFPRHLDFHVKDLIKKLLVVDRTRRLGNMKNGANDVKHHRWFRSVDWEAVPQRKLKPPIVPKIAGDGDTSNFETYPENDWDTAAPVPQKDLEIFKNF

[6] = biological target: T3, Inhibitor of nuclear factor kappa-B kinase subunit alpha (Homo sapiens) (UniProt O15111); experiment: Inhibition of IKK-alpha at 1 uM
T3 sequence (whole entry): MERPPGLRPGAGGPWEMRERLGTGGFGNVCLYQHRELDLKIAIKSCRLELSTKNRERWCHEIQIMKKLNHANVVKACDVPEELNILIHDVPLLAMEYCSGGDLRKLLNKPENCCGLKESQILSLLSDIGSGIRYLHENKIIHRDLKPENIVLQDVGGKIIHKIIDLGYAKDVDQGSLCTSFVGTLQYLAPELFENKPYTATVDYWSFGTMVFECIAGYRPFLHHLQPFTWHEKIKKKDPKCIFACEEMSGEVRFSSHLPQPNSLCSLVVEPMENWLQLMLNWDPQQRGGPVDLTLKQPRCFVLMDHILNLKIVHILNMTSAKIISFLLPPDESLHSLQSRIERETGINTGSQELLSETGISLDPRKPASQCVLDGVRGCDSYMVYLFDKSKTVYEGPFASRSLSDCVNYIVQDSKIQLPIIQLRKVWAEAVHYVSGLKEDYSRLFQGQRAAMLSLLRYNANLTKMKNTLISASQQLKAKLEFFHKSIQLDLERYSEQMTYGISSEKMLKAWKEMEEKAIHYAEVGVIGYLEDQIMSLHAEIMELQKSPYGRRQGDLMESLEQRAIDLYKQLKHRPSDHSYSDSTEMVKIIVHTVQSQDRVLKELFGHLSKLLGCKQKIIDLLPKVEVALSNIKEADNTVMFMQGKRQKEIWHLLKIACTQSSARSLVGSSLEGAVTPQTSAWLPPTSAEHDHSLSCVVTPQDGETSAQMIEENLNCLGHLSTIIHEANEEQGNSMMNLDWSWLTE

[7] = biological target: Angiopoietin-1 receptor (Homo sapiens) (UniProt Q02763); experiment: Inhibition of TIE2 at 1 uM
Angiopoietin-1 receptor (Homo sapiens), sequence (Q02763 whole entry): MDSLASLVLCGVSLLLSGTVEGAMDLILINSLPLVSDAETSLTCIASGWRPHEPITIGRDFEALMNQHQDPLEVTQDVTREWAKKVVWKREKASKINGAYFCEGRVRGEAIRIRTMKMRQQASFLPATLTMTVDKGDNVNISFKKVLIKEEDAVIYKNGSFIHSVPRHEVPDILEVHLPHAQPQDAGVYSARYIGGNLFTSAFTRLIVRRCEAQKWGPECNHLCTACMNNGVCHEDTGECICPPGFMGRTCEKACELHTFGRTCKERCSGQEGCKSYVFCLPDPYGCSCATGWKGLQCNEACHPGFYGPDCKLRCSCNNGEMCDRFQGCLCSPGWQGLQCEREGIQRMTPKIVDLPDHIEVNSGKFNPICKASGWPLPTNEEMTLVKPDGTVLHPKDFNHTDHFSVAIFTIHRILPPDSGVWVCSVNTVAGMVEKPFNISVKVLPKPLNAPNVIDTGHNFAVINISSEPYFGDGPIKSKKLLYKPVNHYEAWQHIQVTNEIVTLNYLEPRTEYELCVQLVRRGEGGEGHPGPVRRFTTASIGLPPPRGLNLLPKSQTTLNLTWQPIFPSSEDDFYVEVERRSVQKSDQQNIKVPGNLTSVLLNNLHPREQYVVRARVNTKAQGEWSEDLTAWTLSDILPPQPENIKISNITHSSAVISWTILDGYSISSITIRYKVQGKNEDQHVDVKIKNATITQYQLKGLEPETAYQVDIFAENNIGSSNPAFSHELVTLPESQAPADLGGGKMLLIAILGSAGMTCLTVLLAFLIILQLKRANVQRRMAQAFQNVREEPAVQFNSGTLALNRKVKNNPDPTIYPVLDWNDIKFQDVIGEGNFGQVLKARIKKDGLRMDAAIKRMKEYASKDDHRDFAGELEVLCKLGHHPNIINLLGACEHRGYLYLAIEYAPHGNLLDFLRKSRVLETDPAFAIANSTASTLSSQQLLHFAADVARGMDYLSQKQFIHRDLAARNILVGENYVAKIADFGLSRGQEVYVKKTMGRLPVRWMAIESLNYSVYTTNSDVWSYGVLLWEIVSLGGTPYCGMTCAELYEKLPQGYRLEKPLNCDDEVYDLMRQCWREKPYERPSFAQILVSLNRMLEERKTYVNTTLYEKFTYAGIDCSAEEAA

[8] = biological target: Mitogen-activated protein kinase 11 (Homo sapiens) (UniProt Q15759); experiment: Inhibition of p38-beta at 1 uM
Mitogen-activated protein kinase 11 (Homo sapiens), sequence (Q15759 whole entry): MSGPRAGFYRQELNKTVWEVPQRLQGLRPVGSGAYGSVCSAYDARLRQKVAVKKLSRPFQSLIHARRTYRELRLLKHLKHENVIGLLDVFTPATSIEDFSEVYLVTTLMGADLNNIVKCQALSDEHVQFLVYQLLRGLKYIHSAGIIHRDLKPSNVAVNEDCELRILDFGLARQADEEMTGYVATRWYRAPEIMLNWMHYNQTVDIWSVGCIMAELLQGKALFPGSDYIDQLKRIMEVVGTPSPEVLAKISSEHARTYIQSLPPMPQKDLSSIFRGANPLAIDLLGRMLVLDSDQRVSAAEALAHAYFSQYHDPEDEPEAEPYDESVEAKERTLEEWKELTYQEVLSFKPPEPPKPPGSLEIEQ

[9] = system: Proto-oncogene tyrosine-protein kinase receptor Ret (Homo sapiens), P07949 [V804M]; experiment: Inhibition of RET V804M mutant at 1 uM
Proto-oncogene tyrosine-protein kinase receptor Ret (Homo sapiens), P07949 [V804M], sequence (P07949 whole entry V804M): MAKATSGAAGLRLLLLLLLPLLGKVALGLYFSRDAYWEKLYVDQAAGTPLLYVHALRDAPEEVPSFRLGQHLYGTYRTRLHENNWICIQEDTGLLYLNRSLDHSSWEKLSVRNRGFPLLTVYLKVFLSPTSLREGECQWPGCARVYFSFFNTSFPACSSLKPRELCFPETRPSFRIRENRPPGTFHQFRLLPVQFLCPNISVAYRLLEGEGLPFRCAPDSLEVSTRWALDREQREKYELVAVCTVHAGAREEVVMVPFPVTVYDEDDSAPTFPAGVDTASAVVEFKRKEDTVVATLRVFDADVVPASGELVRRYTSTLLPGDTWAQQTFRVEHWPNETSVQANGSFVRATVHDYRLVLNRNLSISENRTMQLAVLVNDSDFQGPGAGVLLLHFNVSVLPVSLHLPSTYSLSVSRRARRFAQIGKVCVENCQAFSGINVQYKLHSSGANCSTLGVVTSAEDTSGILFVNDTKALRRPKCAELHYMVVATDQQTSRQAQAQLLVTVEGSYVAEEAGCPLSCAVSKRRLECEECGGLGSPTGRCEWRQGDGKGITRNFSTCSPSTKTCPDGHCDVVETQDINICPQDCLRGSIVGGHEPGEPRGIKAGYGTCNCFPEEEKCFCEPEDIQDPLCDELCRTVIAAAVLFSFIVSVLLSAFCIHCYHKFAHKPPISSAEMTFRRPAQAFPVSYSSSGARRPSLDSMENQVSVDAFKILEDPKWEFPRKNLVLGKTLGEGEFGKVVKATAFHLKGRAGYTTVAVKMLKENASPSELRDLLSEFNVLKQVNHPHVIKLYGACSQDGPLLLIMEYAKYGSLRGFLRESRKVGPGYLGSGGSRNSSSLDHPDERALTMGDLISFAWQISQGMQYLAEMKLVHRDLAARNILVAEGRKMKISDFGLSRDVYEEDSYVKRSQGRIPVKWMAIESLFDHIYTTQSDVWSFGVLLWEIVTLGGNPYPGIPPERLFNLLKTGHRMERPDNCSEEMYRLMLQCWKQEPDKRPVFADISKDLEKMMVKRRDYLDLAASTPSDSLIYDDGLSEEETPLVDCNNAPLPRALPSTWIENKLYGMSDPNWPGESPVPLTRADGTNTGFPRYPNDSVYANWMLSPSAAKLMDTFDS

[10] = biological target: Citron Rho-interacting kinase (Homo sapiens) (UniProt O14578); experiment: Inhibition of CIT at 1 uM
[11] = biological target: Cyclin-dependent kinase 14 (Homo sapiens) (UniProt O94921); experiment: Inhibition of PFTK1 at 1 uM
Cyclin-dependent kinase 14 (Homo sapiens), sequence (O94921 whole entry): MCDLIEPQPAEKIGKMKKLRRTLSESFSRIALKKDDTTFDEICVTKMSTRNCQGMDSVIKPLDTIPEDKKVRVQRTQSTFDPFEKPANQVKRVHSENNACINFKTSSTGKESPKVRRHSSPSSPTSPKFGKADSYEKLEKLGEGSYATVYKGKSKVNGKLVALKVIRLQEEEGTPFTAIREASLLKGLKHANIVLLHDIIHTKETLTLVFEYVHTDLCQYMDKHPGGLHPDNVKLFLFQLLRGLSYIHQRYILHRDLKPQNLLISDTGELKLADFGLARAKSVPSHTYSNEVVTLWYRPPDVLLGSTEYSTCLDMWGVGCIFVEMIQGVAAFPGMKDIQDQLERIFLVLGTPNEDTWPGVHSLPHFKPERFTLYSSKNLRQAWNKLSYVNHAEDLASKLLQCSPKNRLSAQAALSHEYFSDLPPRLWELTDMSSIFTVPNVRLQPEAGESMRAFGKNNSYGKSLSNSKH

[12] = biological target: Tyrosine-protein kinase Lyn (Homo sapiens) (UniProt P07948); experiment: Inhibition of LYN at 1 uM
Tyrosine-protein kinase Lyn (Homo sapiens), sequence (P07948 2-512 limits assumed): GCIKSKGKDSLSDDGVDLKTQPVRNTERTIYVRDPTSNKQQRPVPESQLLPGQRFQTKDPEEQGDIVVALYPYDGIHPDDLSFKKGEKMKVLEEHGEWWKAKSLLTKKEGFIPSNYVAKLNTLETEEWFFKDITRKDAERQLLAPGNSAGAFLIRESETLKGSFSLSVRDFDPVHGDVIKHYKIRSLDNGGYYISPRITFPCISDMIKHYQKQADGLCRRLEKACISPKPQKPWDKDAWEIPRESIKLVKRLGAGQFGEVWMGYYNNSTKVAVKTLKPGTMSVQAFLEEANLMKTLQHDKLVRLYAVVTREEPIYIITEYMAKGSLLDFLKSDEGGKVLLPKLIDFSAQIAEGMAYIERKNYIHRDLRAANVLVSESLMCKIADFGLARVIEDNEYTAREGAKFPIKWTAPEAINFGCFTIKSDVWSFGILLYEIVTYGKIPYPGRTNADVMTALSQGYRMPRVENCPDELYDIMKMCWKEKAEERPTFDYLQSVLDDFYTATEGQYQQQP
Summary of the method: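 Single-concentration screen on the Ambit KINOMEscan platform, run against a panel of 250–400 kinases. Per-kinase inhibition was also summarized as S(90), the fraction of kinases inhibited by more than 90%.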

[13] = biological target: MAP kinase-interacting serine/threonine-protein kinase 2 (Homo sapiens) (UniProt Q9HBH9); experiment: Inhibition of MKNK2 at 1 uM
MAP kinase-interacting serine/threonine-protein kinase 2 (Homo sapiens), sequence (Q9HBH9 whole entry, looked up): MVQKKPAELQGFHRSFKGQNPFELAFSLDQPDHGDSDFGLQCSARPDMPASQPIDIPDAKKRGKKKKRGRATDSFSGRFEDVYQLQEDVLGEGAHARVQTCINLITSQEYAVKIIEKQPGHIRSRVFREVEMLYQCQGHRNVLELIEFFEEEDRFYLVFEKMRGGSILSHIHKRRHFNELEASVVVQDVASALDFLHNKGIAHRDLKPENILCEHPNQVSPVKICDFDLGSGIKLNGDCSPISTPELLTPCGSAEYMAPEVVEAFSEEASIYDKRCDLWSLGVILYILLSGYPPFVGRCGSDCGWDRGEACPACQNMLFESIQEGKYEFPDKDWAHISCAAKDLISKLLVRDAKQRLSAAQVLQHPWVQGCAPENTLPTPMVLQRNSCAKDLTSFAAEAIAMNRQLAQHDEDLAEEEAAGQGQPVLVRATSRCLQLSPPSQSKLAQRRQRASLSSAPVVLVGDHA
Summary of the method: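 Kinase-panel screen using KINOMEscan technology, with 250–400 kinases per panel. Each compound was tested at a single concentration, and inhibition of each kinase was recorded. Selectivity was summarised as S(90), the fraction of kinases inhibited by more than 90%.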

Serine/threonine-protein kinase Nek6 (Homo sapiens), sequence (Q9HC98 whole entry): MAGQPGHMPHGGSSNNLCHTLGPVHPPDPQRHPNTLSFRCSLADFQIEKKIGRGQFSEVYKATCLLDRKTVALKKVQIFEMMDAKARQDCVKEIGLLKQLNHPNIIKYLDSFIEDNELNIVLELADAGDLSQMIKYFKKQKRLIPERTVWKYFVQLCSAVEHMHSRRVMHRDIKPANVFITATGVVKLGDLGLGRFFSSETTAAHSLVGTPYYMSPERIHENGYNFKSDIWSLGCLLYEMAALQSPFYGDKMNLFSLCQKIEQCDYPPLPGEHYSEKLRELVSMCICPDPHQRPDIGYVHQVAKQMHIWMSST

inhibition [1] [%] | inhibition [2] [%] | inhibition [3] [%] | inhibition [4] [%] | inhibition [5] [%] | inhibition [6] [%] | inhibition [7] [%] | inhibition [8] [%] | inhibition [9] [%] | inhibition [10] [%] | inhibition [11] [%] | inhibition [12] [%] | inhibition [13] [%] | SMILES
< 50 | < 50 | < 50 | < 50 | < 50 | < 50 | < 50 | < 50 | < 50 | < 50 | < 50 | < 50 | < 50 | CN1CCN(c2ccc(-c3cnc4c(c3)N(Cc3cc(Cl)ccc3Cl)CCN4)cn2)CC1
< 50 | < 50 | < 50 | < 50 | < 50 | < 50 | < 50 | < 50 | < 50 | < 50 | < 50 | < 50 | < 50 | CN1CCN(c2ccc(-c3cnc4c(c3)N(Cc3c(F)ccc(F)c3Cl)CCN4)cn2)CC1
< 50 | < 50 | < 50 | < 50 | < 50 | < 50 | < 50 | < 50 | < 50 | < 50 | < 50 | < 50 | < 50 | CN1CCN(c2ccc(-c3cnc4c(c3)N(Cc3cc(F)ccc3F)CCN4)cn2)CC1

Second part, the molecule before the results:

SMILES | inhibition [1] [%] | inhibition [2] [%] | inhibition [3] [%] | inhibition [4] [%] | inhibition [5] [%] | inhibition [6] [%] | inhibition [7] [%] | inhibition [8] [%] | inhibition [9] [%] | inhibition [10] [%] | inhibition [11] [%] | inhibition [12] [%] | inhibition [13] [%]
CN1CCN(c2ccc(-c3cnc4c(c3)N(Cc3cc(Cl)ccc3C(F)(F)F)CCN4)cn2)CC1 | < 50 | < 50 | < 50 | < 50 | < 50 | < 50 | < 50 | < 50 | < 50 | < 50 | < 50 | < 50 | < 50
COC1CCN(C(=O)c2ccc(-c3cnc4c(c3)N(Cc3cc(Cl)ccc3C(F)(F)F)CCN4)cc2)CC1 | < 50 |  | < 50 | < 50 | < 50 |  | < 50 | < 50 |  |  |  | < 50 | < 50
O=C(c1ccc(-c2cnc3c(c2)N(Cc2cc(Cl)ccc2C(F)(F)F)CCN3)cc1)N1CCCCC1 | < 50 |  | < 50 | < 50 | < 50 |  | < 50 | < 50 |  |  |  | < 50 | < 50
FC(F)(F)c1ccc(Cl)cc1CN1CCNc2ncc(-c3ccnc(N4CCNCC4)c3)cc21 | < 50 | < 50 | < 50 | < 50 | < 50 | < 50 | < 50 | < 50 | 76 | < 50 | < 50 | < 50 | < 50
CC(=O)N1CCN(c2cc(-c3cnc4c(c3)N(Cc3cc(Cl)ccc3C(F)(F)F)CCN4)ccn2)CC1 | < 50 | < 50 | < 50 | < 50 | < 50 | < 50 | < 50 | < 50 | < 50 | < 50 | < 50 | < 50 | < 50
O=C(O)c1ccc(-c2cnc3c(c2)N(Cc2cc(Cl)ccc2C(F)(F)F)CCN3)cc1 | < 50 |  | < 50 | < 50 | < 50 |  | < 50 | < 50 |  |  |  | < 50 | < 50
O=C(c1ccc(-c2cnc3c(c2)N(Cc2cc(Cl)ccc2C(F)(F)F)CCN3)cc1)N1CCC(N2CCCC2)CC1 | < 50 |  | < 50 | < 50 | < 50 |  | < 50 | < 50 |  |  |  | < 50 | < 50
